Results taken from ChEMBL document CHEMBL1136910, “Acetoxybenzhydrols as highly active and stable analogues of 1'S-1'-acetoxychavicol, a potent antiallergic principal from Alpinia galanga” (Bioorg Med Chem Lett, 2009).
Counter-ions that a name gives are not always drawn.

Columns and labels:
Type in all cases: functional, cell-based
RBL-2H3 [1] = test: Antiallergic activity against antigen-IgE-mediated degranulation in rat RBL2H3 cells assessed as inhibition of DNP-BSA-induced beta-hexosaminidase release preincubated for 10 mins before DNP-BSA challenge measured after 10 mins
In short: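 Test sample was added to each RBL-2H3 well 10 min before DNP-BSA challenge. β-Hexosaminidase released into the medium was determined 10 min after challenge.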

RBL-2H3 [2] = test: Antiallergic activity against antigen-IgE-mediated degranulation in rat RBL2H3 cells assessed as inhibition of DNP-BSA-induced IL4 release preincubated for 10 mins before DNP-BSA challenge measured after 4 hrs
In short: (§1)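 Test sample was added to each RBL-2H3 well 10 min before DNP-BSA challenge. TNF-α and IL-4 released into the medium were measured 4 h after challenge.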

RBL-2H3 [3] = test: Antiallergic activity against antigen-IgE-mediated degranulation in rat RBL2H3 cells assessed as inhibition of DNP-BSA-induced TNFalpha release preincubated for 10 mins before DNP-BSA challenge measured after 4 hrs; in short: as §1

Row | SMILES | IC50 (RBL-2H3 [1]) [µM] | IC50 (RBL-2H3 [2]) [µM] | IC50 (RBL-2H3 [3]) [µM]
1 | C=CC(=O)Oc1ccc(C(OC(=O)C=C)c2ccccc2)cc1 (stereo unspecified) | 28 | – | –
2 | CC(=O)Oc1ccc(C(OC(=O)C(C)(C)C)c2ccccc2)cc1 (stereo unspecified) | 36 | – | –
3 | CCC(=O)Oc1ccc(C(OC(=O)CC)c2ccccc2)cc1 (stereo unspecified) | 38 | – | –
4 | CC(=O)Oc1ccc(C(OC(=O)c2ccccc2)c2ccccc2)cc1 (stereo unspecified) | 17 | 23 | 28
5 | COC(=O)Oc1ccc(C(OC(=O)OC)c2ccccc2)cc1 (stereo unspecified) | 18 | – | –
6 | O=COc1ccc(C(OC=O)c2ccccc2)cc1 (stereo unspecified) | > 100 | – | –
7 | CC(=O)Oc1ccc(C(O)c2ccccc2)cc1 (stereo unspecified) | > 100 | – | –
8 | CN1CCC(=C2c3ccccc3CC(=O)c3sccc32)CC1 [KETOTIFEN FUMARATE] | 158 | – | –

Second part, the compound after the results:

Row | IC50 (RBL-2H3 [1]) [µM] | IC50 (RBL-2H3 [2]) [µM] | IC50 (RBL-2H3 [3]) [µM] | SMILES
9 | 14 | – | – | CC(=O)Oc1ccc(C(OC(C)=O)c2ccccc2)cc1 (stereo unspecified)
10 | > 100 | – | – | CC(C)C(=O)Oc1ccc(C(OC(=O)C(C)C)c2ccccc2)cc1 (stereo unspecified)
11 | 6.5 | 12 | 11 | COC(=O)OC(c1ccccc1)c1ccc(OC(C)=O)cc1 (stereo unspecified)
12 | 27 | – | – | CC(=O)Oc1ccc(C(OC(=O)C(C)C)c2ccccc2)cc1 (stereo unspecified)
